These results are taken from ChEMBL document CHEMBL2040714, “Synthesis of methylated quercetin derivatives and their reversal activities on P-gp- and BCRP-mediated multidrug resistance tumour cells” (Eur J Med Chem, 2012).

Bounds are passed on as bounds.

Data set [1] in a line: Cytotoxicity against human LCC-6 cells after 5 days by MTS assay. Format: cell-based. Particulars: LCC-6, 120 h. Summed up: (§1)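 Cells seeded in 96-well plates (6000/well for LCC6 and LCC6MDR) and exposed to a range of derivative concentrations, dissolved in DMSO at no more than 1% final, for 5 days at 37 °C. Viability read by MTS; IC50 taken from dose–response curves. Three repeats, mean ± SEM. LCC6 lines grown in DMEM with 10% heat-inactivated FBS; L929 is a mouse fibroblast line.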

Data set [2] has as its system L929. Put plainly: Cytotoxicity against mouse L929 cells after 5 days by MTS assay. Conditions: L929, 120 h. Format: cell-based. Summed up:
as §1

The species named for data set [3] is Homo sapiens. The data set is described as follows: Reversal of p-glycoprotein-mediated drug resistant in human LCC-6/MDR cells assessed as potentiation of paclitaxel-induced cytotoxicity at 1 uM after 5 days by MTS assay. Format: cell-based. Summed up: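 LCC6MDR cells (6000/well, DMEM with 10% FBS) given paclitaxel over a range of doses, with or without 1 μM modulator, for 5 days at 37 °C; MTS read-out. IC50 from dose–response curves, and RF = IC50 without / IC50 with 1.0 μM modulator. N = 2–4 independent experiments, mean ± SEM.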

Data set [4] concerns the target T1, Broad substrate specificity ATP-binding cassette transporter ABCG2 (Homo sapiens, UniProt Q9UNQ0).
T1 sequence (Q9UNQ0 whole entry): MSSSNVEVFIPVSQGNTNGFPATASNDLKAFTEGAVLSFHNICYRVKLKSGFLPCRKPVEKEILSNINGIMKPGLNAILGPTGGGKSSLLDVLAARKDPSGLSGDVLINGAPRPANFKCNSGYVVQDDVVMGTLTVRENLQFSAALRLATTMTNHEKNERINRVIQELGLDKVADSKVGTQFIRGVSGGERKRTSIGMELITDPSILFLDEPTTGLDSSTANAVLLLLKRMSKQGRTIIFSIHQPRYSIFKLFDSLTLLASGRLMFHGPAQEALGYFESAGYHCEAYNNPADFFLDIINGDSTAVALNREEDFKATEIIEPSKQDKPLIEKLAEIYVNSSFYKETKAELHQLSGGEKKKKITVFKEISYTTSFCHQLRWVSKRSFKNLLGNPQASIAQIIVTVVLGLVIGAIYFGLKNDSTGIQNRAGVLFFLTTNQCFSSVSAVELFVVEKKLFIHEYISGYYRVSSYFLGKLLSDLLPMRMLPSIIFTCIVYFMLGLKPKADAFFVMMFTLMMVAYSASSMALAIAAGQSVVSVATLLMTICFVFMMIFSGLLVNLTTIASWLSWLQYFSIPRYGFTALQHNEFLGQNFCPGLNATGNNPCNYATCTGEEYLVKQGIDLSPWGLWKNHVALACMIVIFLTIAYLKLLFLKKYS
Put plainly: Reversal of BCRP-mediated drug resistant in human HEK293/R2 cells assessed as potentiation of topotecan-induced cytotoxicity at 1 uM after 5 days by MTS assay. Conditions: hek293/r2, 120 h. Format: cell-based.

Data set [5] concerns the target T1, Broad substrate specificity ATP-binding cassette transporter ABCG2. Put plainly: Reversal of BCRP-mediated drug resistant in human MCF7-MX100 cells assessed as potentiation of topotecan-induced cytotoxicity at 1 uM after 5 days by MTS assay. Format: cell-based. Conditions: mcf7-mx100, 120 h.
The target in data set [6] is Multidrug resistance-associated protein 1 (Homo sapiens, UniProt P33527). The data set is described as follows: Reversal of MRP1-mediated drug resistant in human 2008/MRP1 cells assessed as potentiation of doxorubicin-induced cytotoxicity at 1 uM after 5 days by MTS assay. Format: cell-based. Conditions: 2008/mrp1, 120 h.
Chain of Multidrug resistance-associated protein 1 (P33527 whole entry): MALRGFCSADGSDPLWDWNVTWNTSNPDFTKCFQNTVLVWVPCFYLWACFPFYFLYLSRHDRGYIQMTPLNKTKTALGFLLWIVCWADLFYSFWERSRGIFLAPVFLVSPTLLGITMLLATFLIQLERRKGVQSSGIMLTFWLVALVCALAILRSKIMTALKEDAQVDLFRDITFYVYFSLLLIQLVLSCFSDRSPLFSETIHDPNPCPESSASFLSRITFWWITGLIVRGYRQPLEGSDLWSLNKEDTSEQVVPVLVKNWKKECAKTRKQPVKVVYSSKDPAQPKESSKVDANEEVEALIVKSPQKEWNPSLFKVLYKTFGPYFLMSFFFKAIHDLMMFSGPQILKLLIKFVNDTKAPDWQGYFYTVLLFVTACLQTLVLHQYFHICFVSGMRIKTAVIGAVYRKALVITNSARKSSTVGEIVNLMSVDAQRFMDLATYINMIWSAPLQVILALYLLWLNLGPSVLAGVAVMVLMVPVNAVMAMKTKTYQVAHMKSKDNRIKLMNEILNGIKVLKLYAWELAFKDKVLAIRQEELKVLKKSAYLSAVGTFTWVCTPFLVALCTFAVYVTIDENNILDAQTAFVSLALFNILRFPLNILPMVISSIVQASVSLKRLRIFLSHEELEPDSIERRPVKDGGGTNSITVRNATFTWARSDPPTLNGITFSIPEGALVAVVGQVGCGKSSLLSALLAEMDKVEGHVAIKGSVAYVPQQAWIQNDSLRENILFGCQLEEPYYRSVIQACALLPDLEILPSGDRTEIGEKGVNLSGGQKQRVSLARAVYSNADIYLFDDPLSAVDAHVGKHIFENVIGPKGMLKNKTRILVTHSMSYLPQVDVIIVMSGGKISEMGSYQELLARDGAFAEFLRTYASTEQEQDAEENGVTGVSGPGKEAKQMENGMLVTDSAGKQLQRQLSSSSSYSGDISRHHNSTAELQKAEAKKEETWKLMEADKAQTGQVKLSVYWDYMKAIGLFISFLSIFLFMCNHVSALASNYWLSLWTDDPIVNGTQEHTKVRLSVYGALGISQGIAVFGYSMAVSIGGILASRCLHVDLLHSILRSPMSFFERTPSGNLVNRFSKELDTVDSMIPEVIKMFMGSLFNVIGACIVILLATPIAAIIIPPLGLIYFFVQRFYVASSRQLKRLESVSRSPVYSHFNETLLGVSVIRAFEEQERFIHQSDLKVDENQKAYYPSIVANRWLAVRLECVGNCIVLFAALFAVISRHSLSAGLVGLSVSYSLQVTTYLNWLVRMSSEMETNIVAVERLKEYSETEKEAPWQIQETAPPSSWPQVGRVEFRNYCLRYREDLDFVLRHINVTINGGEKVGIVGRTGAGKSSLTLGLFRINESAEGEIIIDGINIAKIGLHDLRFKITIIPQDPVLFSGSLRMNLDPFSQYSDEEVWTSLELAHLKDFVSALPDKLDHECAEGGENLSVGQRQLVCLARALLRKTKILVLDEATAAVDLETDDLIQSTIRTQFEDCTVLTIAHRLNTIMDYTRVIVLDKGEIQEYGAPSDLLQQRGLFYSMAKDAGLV
A short description of data set [7]: Cytotoxicity against multidrug resistant human LCC6MDR cells after 5 days by MTS assay. Particulars: 120 h.
The test system of data set [8] is NCI/ADR-RES. Put plainly: Modulation of p-glycoprotein-mediated drug resistant in human MCF7/ADR cells assessed as increase of daunomycin accumulation at 100 uM. It counts as cell-based.

For `COc1cc(OC)c2c(=O)c(OCCn3cnc4c(=O)n(C)c(=O)n(C)c43)c(-c3ccc(OC)c(OC)c3)oc2c1`, the IC50 in data set [1], in data set [2] and in data set [7] was more than 100 µM in each case. Moreover, the fold change (FC) in data set [3] was determined as 1.2; in data set [4], 1.4; in data set [5], 1.4; in data set [6], 1.

On to `COc1cc(OC)c2c(=O)c(OCCO)c(-c3ccc(OC)c(OC)c3)oc2c1`, for which the half-inhibitory concentration (IC50) in data set [1], in data set [2] and in data set [7] was more than 100 µM throughout. Moreover, the fold change (FC) in data set [3] stood at 1.4; in data set [4], 3.9; in data set [5], 1.5; in data set [6] it was 0.8.

Take `COc1cc(OC)c2c(=O)c(OCCOC(=O)/C=C/c3cc(OC)c(OC)c(OC)c3)c(-c3ccc(OC)c(OC)c3)oc2c1`: the IC50 in data set [1], in data set [2] and in data set [7] was more than 100 µM throughout. In addition, the fold change (FC) came out at 6 in data set [3], 14 in data set [4], 9.1 in data set [5] and 1.5 in data set [6].

Turning to `COc1cc(OC)c2c(=O)c(O[C@@H]3O[C@H](CO[C@@H]4O[C@@H](C)[C@H](OC)[C@@H](OC)[C@H]4OC)[C@@H](OC)[C@H](OC)[C@H]3OC)c(-c3ccc(OC)c(OC)c3)oc2c1`, the IC50 in data set [1], in data set [2] and in data set [7] was more than 100 µM each time. The fold change (FC) stood at 1 in data set [3], 1.5 in data set [4], 5.3 in data set [5] and 1.4 in data set [6].

With `COc1ccc(C(=O)OCCOc2c(-c3ccc(OC)c(OC)c3)oc3cc(OC)cc(OC)c3c2=O)cc1`, the IC50 in data set [1], in data set [2] and in data set [7] was more than 100 µM throughout. Also, the fold change (FC) in data set [3] is 11.3; in data set [4], 12.1; in data set [5], 7.3; in data set [6], 1.5.

On to `C[C@@H]1O[C@@H](OC[C@H]2O[C@@H](Oc3c(-c4ccc(O)c(O)c4)oc4cc(O)cc(O)c4c3=O)[C@H](O)[C@@H](O)[C@@H]2O)[C@H](O)[C@H](O)[C@H]1O` [RUTIN], for which the IC50 in data set [1], in data set [2] and in data set [7] was more than 100 µM throughout. The fold change (FC) in data set [3] was 0.9; in data set [4] it was 1.3; in data set [5], 4.3; in data set [6] it was 1.2.

`COc1cc(OC)c2c(=O)c(OC(=O)c3cc(OC)c(OC)c(OC)c3)c(-c3ccc(OC)c(OC)c3)oc2c1`: the results for the IC50 in data set [1], in data set [2] and in data set [7] were more than 79 µM, 74.1 µM and 87.4 µM, respectively. Also, the fold change (FC) in data set [3] came out at 2.1; in data set [4], 5.8; in data set [5] it was 9.6; in data set [6], 0.9.

`COc1cc(OC)c2c(=O)c(OC)c(-c3ccc(OC)c(OC)c3)oc2c1`: the IC50 in data set [1], in data set [2] and in data set [7] was more than 100 µM each time. In addition, the fold change (FC) came to 1.9 in data set [3], 8.7 in data set [4], 7.9 in data set [5] and 0.8 in data set [6].

Take `COc1cc(OC)c2c(=O)c(OCCOC(=O)c3cc(OC)c(OC)c(OC)c3)c(-c3ccc(OC)c(OC)c3)oc2c1`: the IC50 in data set [1], in data set [2] and in data set [7] was more than 100 µM in each case. The fold change (FC) in data set [3] was found to be 3.2; in data set [4], 4.7; in data set [5], 2; in data set [6] it was 1.1.

`COc1cc(OC)c2c(=O)c(OCc3cc(OC)c(OC)c(OC)c3)c(-c3ccc(OC)c(OC)c3)oc2c1`: the IC50 stood at 14.5 µM in data set [1], 17.6 µM in data set [2] and 46.6 µM in data set [7]. Moreover, the fold change (FC) in data set [3] came to 9.6; in data set [4], 11.3; in data set [5], 4.7; in data set [6] it was 1.2.

With `COc1cc(OC)c2c(=O)c(OCCOC(=O)c3ccc(OC)c(OC)c3)c(-c3ccc(OC)c(OC)c3)oc2c1`, the IC50 in data set [1], in data set [2] and in data set [7] was more than 100 µM in each case. For the same compound, the fold change (FC) in data set [3] is 6.4; in data set [4] it was 4.6; in data set [5], 6.7; in data set [6] it was 1.2.

For `COc1ccc(CCN(C)CCCC(C#N)(c2ccc(OC)c(OC)c2)C(C)C)cc1OC` (configuration not stated), the Activity in data set [8] was 229%.

Consider `O=c1c(O)c(-c2ccc(O)c(O)c2)oc2cc(O)cc(O)c12` [QUERCETIN], for which, in data set [8], the Activity worked out at 202%. For the same compound, the IC50 in data set [1], in data set [2] and in data set [7] was more than 100 µM each time.

Regarding `COc1cc(OC)c2c(=O)c(OCCn3cnc4c(N)ncnc43)c(-c3ccc(OC)c(OC)c3)oc2c1`, the IC50 in data set [1], in data set [2] and in data set [7] was more than 100 µM each time. For the same compound, the fold change (FC) came out at 1.1 in data set [3], 1.2 in data set [4], 1.2 in data set [5] and 0.8 in data set [6].

Take `COc1cc(OC)c2c(=O)c(OCC(=O)c3ccc(OC)c(OC)c3)c(-c3ccc(OC)c(OC)c3)oc2c1`: the IC50 in data set [1], in data set [2] and in data set [7] was more than 100 µM throughout. In addition, the fold change (FC) in data set [3] came out at 1.3; in data set [4], 1.4; in data set [5], 1.4; in data set [6] it was 0.9.

Take `COc1cc(OC)c2c(=O)c(OCCOc3cc4c(Nc5ccc(F)c(Cl)c5)ncnc4cc3OC)c(-c3ccc(OC)c(OC)c3)oc2c1`: the IC50 in data set [1], in data set [2] and in data set [7] was more than 100 µM throughout. The fold change (FC) in data set [3] is 1.5; in data set [4] it was 4.3; in data set [5], 1.2; in data set [6], 1.

For `COc1cc(OC)c2c(=O)c(O)c(-c3ccc(OC)c(OC)c3)oc2c1`, the IC50 in data set [1], in data set [2] and in data set [7] was more than 100 µM in each case. The fold change (FC) came to 1.7 in data set [3], 3.3 in data set [4], 6 in data set [5] and 0.7 in data set [6].

As to `COc1cc(O)c2c(=O)c(OC)c(-c3ccc(OC)c(OC)c3)oc2c1` [RETUSIN], the IC50 in data set [1], in data set [2] and in data set [7] was more than 100 µM throughout. In addition, the fold change (FC) in data set [3] was found to be 3.7; in data set [4], 13; in data set [5], 19.3; in data set [6] it was 0.7.
